697 NFkB inh: lowers PMA/ionomycin-induced NF-kB signal in 697 B cells; 697 B-cell NF-kB luciferase reporter, 16 h; inhibition, % at 4 µM; 330,000 compounds, 0.33% hits; AID 435022; in the data active = inhibition above about 35%
Lipid droplet: modulators of hepatic lipid droplet formation; AML12 mouse hepatocytes, oleate lipid droplets, BODIPY imaging; 240,000 compounds, 0.4% hits; inhibition, % at 6.5 µM;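 active = lipid droplet intensity inhibited by at least 50%, with more than 500 cells counted; inconclusive = wells with under 300 cells, treated as cytotoxic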
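Assay system: AML12 hepatocytes (mouse) / Also added: 100 µM oleic acid challenge / Times: overnight treatment with compound plus oleate / Detection: high-content imaging of BODIPY-stained droplets and DAPI nuclei / Evaluation: % inhibition of lipid droplet signal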
APP transl inh: APP translation inhibition. SH-SY5Y APP 5'UTR-luciferase reporter, luminescence. inhibition, % at 2 µM. 190,000 compounds, 0.82% hits;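 active = inhibition above a set limit, derived from the sample mean plus 3 SD, cut at about 45% in these data; inconclusive = one replicate passes the limit while the other fails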
TAG inh: triacylglycerol accumulation inhibition. 230,000 compounds, 0.66% hits. inhibition, % at 12.5 µM. AID 651582. H9c2 cells, Nile Red lipid (TAG) fluorescence; cells loaded with 200 µM oleic acid;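 active = pattern-corrected inhibition of lipid staining of at least 50% with the nuclear-stain viability signal not falling by more than 50%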;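 note: 0% = DMSO wells and 100% = triacsin C control wells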
aSyn UTR inh: MLPCN primary screen, SNCA 5' untranslated region | inhibition, % (tested at 7.5 µM) | alpha-synuclein 5'UTR reporter, inhibitor activity | 300,000 compounds, 0.82% hits; in the data active = inhibition above about 60%; inconclusive = no clear call, values can overlap the other calls;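 note: H4 neuroglioblastoma cells stably carrying SNCA 5'UTR luciferase fusion; 0% = DMSO wells and 100% = positive control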
Jurkat NFkB inh: inhibitors of the PMA/ionomycin-induced NF-kB reporter in Jurkat cells. PMA/ionomycin-induced NF-kB luciferase reporter, luminescence. inhibition, % at 4 µM. 330,000 compounds, 0.53% hits. AID 435003; in the data active = inhibition above about 50%
Active calls of the source: *; ? = inconclusive; . = no result shown. An excerpt weighted towards active compounds, which were near 1.9% of everything screened.

SMILES	697 NFkB inh	Lipid droplet	APP transl inh	TAG inh	aSyn UTR inh	Jurkat NFkB inh
C#CCSc1nccc(-c2nn(-c3ccc(C)cc3)ccc2=O)n1	13	-1	.	-6	12	16
O=C(NCc1ccc(Cl)cc1)C1CCN(C(=O)c2ccc(Cl)cc2)CC1	-24	.	.	-23	.	-27
COc1ccc(/C=C2\SC(=S)N(CCC(=O)NCCc3ccc(O)cc3)C2=O)cc1	18	4	.	.	17	12
Cc1c(C(=O)NCCCN2CCCCC2)oc2ccc3c(c12)C(O)CC1(CCCCC1)O3 (stereo unspecified)	-24	-20	.	.	76*	-31
CN(C)c1ccc(NC2=C(Cl)C(=O)c3ccccc3C2=O)cc1	-112	-1	94*	.	-116	-78
COc1ccc(OC)c(NC(=O)Nc2nnc(N3CCC(C)CC3)s2)c1	25	-2	48*	-7	-8	3
COc1ccc(/C=C/C(=O)c2cc(F)ccc2OC(=O)c2ccccc2OC)cc1OC	.	-240	89*	56*	68*	.
COc1ccc(OC)c(C(=O)NC2CC(C)(C)Cc3c2cnn3-c2ccccc2)c1 (stereo unspecified)	-162	3	.	.	67*	-7
Cc1ccc(S(=O)(=O)ON2C(=O)c3ccccc3C2=O)c(C)c1	.	6	56*	.	.	.
C=CCSc1n[nH]c(-c2ccc(OCCC)cc2)n1	-102	37	-103	.	-164	-94
COC(=O)C1CC23C=CCN4CCC5(c6ccccc6NC15C2C)C43 (stereo unspecified)	11	-219	.	.	94*	35
O=C(Nc1ccccc1C(=O)NCCc1ccc(O)cc1)c1ccco1	15	3	.	.	3	3
Cc1ccc(O)c(/C=N/NC(=O)C2=NNC(c3ccccc3)(c3ccccc3)C2)c1	.	-4	78*	.	.	.
CCn1nnc2cc(C(=O)NCCc3ccccc3F)ccc21	-85	-6	.	.	63*	-80
O=C(/C=C/c1cccc([N+](=O)[O-])c1)c1ccc([N+](=O)[O-])o1	.	.	.	81	71*	.
CS(=O)(=O)c1nc(-c2ccccc2)cc(C(F)(F)F)n1	-103	4	62*	13	-111	31
O=C(Nc1ccc2oc(-c3cccc4ccccc34)nc2c1)c1ncn[nH]1	-120	8	-16	-17	-184	-35
CCCN(CCC)S(=O)(=O)c1ccc(C(=O)Nc2nnc(CSC)o2)cc1	1	.	-6	-2	13	11
Cc1cc(Cl)n2c(nc3cc(F)c(F)cc32)c1C#N	.	1	88*	88	39	.
COC(=O)c1c(NC(=O)Cc2ccccc2)sc2c1CC(C)(C)NC2(C)C	-19	-8	.	10	4	-18
Cc1cc(C)c(C)c(S(=O)(=O)N2CCC(C(=O)NCCCN3CCCC3=O)CC2)c1C	7	.	.	-2	.	-4
Cc1ccc(NC(=O)CNCc2cccs2)cc1Br	3	18	.	.	-85	-22
CCCCCc1nc2sc3c(c2c(=O)n1NC(=O)c1ccc([N+](=O)[O-])cc1)CC(C)(C)OC3	3	1	1	5	-19	4
O=c1c2ccccc2nc(N/N=C/c2c(O)ccc3ccccc23)n1O	-190	-42	57*	49	82*	1
CC1(C(=O)NCCc2ccccc2)Cc2c(-c3ccccc3)ccnc2O1 (stereo unspecified)	.	.	.	-3	.	.
SMILES	697 NFkB inh	Lipid droplet	APP transl inh	TAG inh	aSyn UTR inh	Jurkat NFkB inh
CC(=O)NC(c1cc(Cl)c2cccnc2c1O)C1CC1 (stereo unspecified)	-4	.	.	50*	.	25
CC(/C=N/n1c(-c2ccc(Cl)cc2)n[nH]c1=S)=C\c1ccco1	-7	-4	-4	.	-17	8
NC(=O)CC(NC(=O)Cc1ccc(Cl)cc1)c1ccc(NCC2CC2)c([N+](=O)[O-])c1 (stereo unspecified)	11	14	.	.	-2	31
Cc1ccc2c(c1)sc(=NC(=O)c1cccs1)n2C	-149	18	-220	0	85*	-116
c1ccc(-c2ccncn2)cc1	.	.	.	13	.	.
Cn1cc([N+](=O)[O-])c(C(=O)Nc2sc3c(c2C#N)CCC3)n1	-38	-3	.	.	64*	11
O=C(CCc1ccccc1)NC(c1cccs1)c1cc(Cl)c2cccnc2c1O (stereo unspecified)	.	-4	68*	11	88*	.
O=C(NCc1ccccc1)c1cccc(COc2ccc(Cl)cc2)c1	-194	.	-77	0	-162	-41
CC(=NNC(=S)N1CCCCC1)c1cccc(C)n1	.	.	.	48	.	.
Cc1cc(NC(c2cccnc2)c2ccc3cccnc3c2O)no1 (stereo unspecified)	-10	.	54*	19	77*	16
O=c1c(Cl)nc2cc(Cl)ccc2n1CCNc1ncc(C(F)(F)F)cc1Cl	10	.	-6	11	110*	17
CN(C)c1ccc(N=Nc2nc3ccccc3n2C)cc1	-113	5	.	33	-117	-75
Cc1ccc(S(=O)(=O)/N=C2/C=C(Sc3ncn[nH]3)C(=O)c3ccccc32)c(C)c1	.	-10	66*	.	.	.
O=c1[nH]c(SCc2nc3ccccc3n2Cc2ccccc2)nc2ccccc12	-7	14	.	.	16	3
Oc1c(N=NC(=S)Nc2ccccc2F)c2ccccc2n1Cc1ccc(Cl)cc1	-13	41	23	27	70*	5
O=C(N/N=C/c1cc([N+](=O)[O-])ccc1O)c1ccc(COc2ccc3c(c2)CCC3)o1	-98	13	.	17	87*	8
NC(=S)NN=C1CSSC1	.	.	.	33	.	.
Cc1nn(-c2ccccc2)c(Cl)c1C(=O)Nc1nnc(C2CCCCC2)s1	-3	.	-10	15	2	-8
O=C(/C=C/c1ccccc1)Nc1nnc(-c2ccco2)o1	17	-8	16	0	-5	14
Cc1nn2cc(-c3ccccc3)nc2s1	-181	.	-114	.	-21	-111
O=C(c1ccc(Cl)cc1)C(Cn1cncn1)C(Sc1ccccc1)c1ccccc1 (stereo unspecified)	-61	13	51*	4	10	15
Cc1ccccc1NC(=O)C(C)OC(=O)C1CCCO1 (stereo unspecified)	.	.	.	11	.	.
CN(C)c1ccc(/C=N/Nc2nc3ccccc3o2)cc1	-180	6	.	.	67*	-47
CC1CCCC(NC(=O)COC(=O)CN2C(=O)C3CCCCC3C2=O)C1C (stereo unspecified)	20	12	66*	-6	-25	-7
NC(=O)NC(=O)COC(=O)[C@H](Cc1ccccc1)NC(=O)c1cccs1	8	-1	4	3	22	0
O=C(Nc1nc2ccc(S(=O)(=O)N3CCCCC3)cc2s1)C1CCCO1 (stereo unspecified)	-21	0	-2	6	21	-2
Cc1cc2c(cc1C)N(C(=O)CSC1=NCCS1)C(C)(C)c1ssc(=S)c1-2	12	67*	9	.	-17	5
CCOc1ccc(OCC(=O)Nc2nccs2)cc1	23	3	-157	-16	69*	8
O=c1[nH]c2ccccc2n1C1CCCCC1	-8	-2	64*	.	7	-17
